# Results from different studies.
# Compare with care: the assays were run in different laboratories.
# Target: Inhibitor of nuclear factor kappa-B kinase subunit epsilon (IKBKE, Homo sapiens, UniProt Q14164)
# Residues used in one study (Q14164 1-716): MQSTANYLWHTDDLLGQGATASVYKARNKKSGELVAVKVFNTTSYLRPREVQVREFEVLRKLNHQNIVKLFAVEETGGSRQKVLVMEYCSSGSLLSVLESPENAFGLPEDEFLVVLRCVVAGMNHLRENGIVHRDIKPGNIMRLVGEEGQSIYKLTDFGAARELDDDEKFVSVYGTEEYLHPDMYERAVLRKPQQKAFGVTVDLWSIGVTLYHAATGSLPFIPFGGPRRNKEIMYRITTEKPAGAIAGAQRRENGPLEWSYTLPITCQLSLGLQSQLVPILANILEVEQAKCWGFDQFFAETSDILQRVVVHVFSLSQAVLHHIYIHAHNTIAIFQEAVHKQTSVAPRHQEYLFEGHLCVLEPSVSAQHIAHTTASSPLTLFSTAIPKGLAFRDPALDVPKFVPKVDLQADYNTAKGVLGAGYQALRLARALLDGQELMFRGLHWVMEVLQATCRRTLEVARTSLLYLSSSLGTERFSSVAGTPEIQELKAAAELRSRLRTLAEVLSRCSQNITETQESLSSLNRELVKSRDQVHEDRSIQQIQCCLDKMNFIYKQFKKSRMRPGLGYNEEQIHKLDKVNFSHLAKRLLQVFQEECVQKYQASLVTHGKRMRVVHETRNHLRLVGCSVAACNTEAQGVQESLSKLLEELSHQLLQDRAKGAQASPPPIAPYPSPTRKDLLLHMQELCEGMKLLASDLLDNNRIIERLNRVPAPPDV
SMILES,effect on,method,tested at,remaining binding [%]
CN(c1nccc(-c2cnn3ncccc23)n1)C1CC1,binding,,1 µM,100
C[C@@H](c1ccc(-n2cnc3c(N)ncnc32)cc1)N1CCc2nn(C)c(Cc3ccccc3)c2C1=O,binding,competition with immobilised ligand,0.1 µM,73
O=C(NCCCN1CCOCC1)c1ccc(Nc2ncc(Cl)c(-c3ccc(Cl)s3)n2)cc1,binding,competition with immobilised ligand,1 µM,52
N[C@H]1CCN(c2nccc(-c3cnn4ncccc34)n2)C1,binding,,1 µM,91
CNC(=O)Nc1ccc2c(c1)CC[C@@]21OC(=O)N(CC(=O)N(Cc2ccc(F)cc2)[C@@H](C)C(F)(F)F)C1=O,cell-free assay,competition with immobilised ligand,1 µM,51
Cc1cnn2ncc(-c3ccnc(N(C)C)n3)c2c1,binding,,1 µM,96
CO[C@H]1CC[C@H](CNc2ccc(S(=O)(=O)NC(=O)c3ccc(N4CCN(CC5=C(c6ccc(Cl)cc6)CC(C)(C)CC5)CC4)cc3Oc3cnc4[nH]ccc4c3)cc2[N+](=O)[O-])CC1,cell-free assay,competition with immobilised ligand,1 µM,100
O=C(NCC1CCOCC1)c1n[nH]cc1NC(=O)c1c(F)cccc1F,binding,competition with immobilised ligand,1 µM,81
C[C@@H]1CCN(c2nccc(-c3cnn4ncccc34)n2)C1,binding,,1 µM,82
CC(C)(O)c1cncc(-c2nc3ccc(F)cc3n2C2CC2)c1,cell-free assay,competition with immobilised ligand,1 µM,100
COc1cnc(Nc2cccc(S(N)(=O)=O)c2)nc1N1CCN(c2ccccc2)CC1,binding,competition with immobilised ligand,1 µM,57
c1cncc(-c2cccc(Nc3nccc(NC4CCCCC4)n3)c2)c1,binding,competition with immobilised ligand,10 µM,41
CCC(=O)N[C@@H]1CC[C@H](C(=O)N(C)c2ccc(-c3nc4ccccc4o3)cc2)C1,cell-free assay,competition with immobilised ligand,1 µM,60
CN(C)c1ncc(F)c(-c2cnn3ncccc23)n1,binding,,1 µM,99
O=C(NCc1ncc(C(F)(F)F)cc1Cl)c1ccc2c(c1)C1(CCS(=O)(=O)CC1)[C@H](C1CC1)N2S(=O)(=O)c1ccc(F)cc1,cell-free assay,competition with immobilised ligand,1 µM,77
CCN1CCN(Cc2ccc(C(=O)Nc3ccc(C)c(Oc4ccc5c(c4)CC(=O)N5)c3)cc2C(F)(F)F)CC1,binding,competition with immobilised ligand,1 µM,100
Cc1cnc(Nc2ccc(C(=O)N3CCC(N4CCCC4)CC3)cc2)nc1-c1cc2ccccc2s1,binding,competition with immobilised ligand,1 µM,18
CCS(=O)(=O)c1cc2cc(C[C@@](O)(CC(C)(C)c3ccc(F)cc3C(N)=O)C(F)(F)F)[nH]c2cn1,cell-free assay,competition with immobilised ligand,1 µM,83
O=C(c1ccc(Nc2ncc(Cl)c(-c3ccc(Cl)s3)n2)cc1)N1CCC(N2CCCC2)CC1,binding,competition with immobilised ligand,1 µM,7.7
CN(CCCC(F)(F)F)c1nccc(-c2cnn3ncccc23)n1,binding,,1 µM,100
